Laboratory results from ChEMBL document CHEMBL1153232, “Synthesis and screening of a CaaL peptide library versus FTase reveals a surprising number of substrates” (Bioorg Med Chem Lett, 2010).
Active and inactive are the calls of the source. The calls are words filed in the database; no cut-off is given here. Peptide text beside a SMILES is read from it. * marks the point of attachment. Dansyl = CN(C)c1cccc2c(S(=O)(=O)*)cccc12

Legend:
[1] = biological target: Protein farnesyltransferase subunit beta (Homo sapiens) (UniProt P49356); experiment: Activity at FTase assessed as formation of farnesylated peptide after 60 mins by HPLC
Outline: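 Peptide (3 μM) with 9 μM FPP and recombinant mammalian FTase (0.05 μM), incubated 60 min. HPLC scored conversion to farnesylated peptide: complete; nearly complete; 25% to 50%; less than 25%; no product.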

[2] = biological target: Protein farnesyltransferase subunit beta (Homo sapiens) (UniProt P49356); experiment: Substrate activity for FTase assessed as increase in fluorescence by spectrofluorimetry in presence of farnesyl diphosphate relative to DnGCVLS; set-up: concentration or dose not given beside the values
[3] = biological target: Protein farnesyltransferase subunit beta (Homo sapiens) (UniProt P49356); experiment: Ratio of kcat to km for FTase in presence of farnesyl diphosphate
Outline: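 Steady-state kinetics at saturating FPP (10 μM), 0.2-10 μM dansyl peptide, 20-100 nM FTase (at least 5-fold below peptide). Buffer: 50 mM HEPPSO pH 7.8, 5 mM TCEP, 5 mM MgCl2, 25 °C. Peptide preincubated 20 min in buffer, then FTase and FPP added. Fluorescence (ex 340, em 520 nm) followed over time and converted to kcat/KM.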

Protein farnesyltransferase subunit beta (Homo sapiens), sequence (P49356 whole entry): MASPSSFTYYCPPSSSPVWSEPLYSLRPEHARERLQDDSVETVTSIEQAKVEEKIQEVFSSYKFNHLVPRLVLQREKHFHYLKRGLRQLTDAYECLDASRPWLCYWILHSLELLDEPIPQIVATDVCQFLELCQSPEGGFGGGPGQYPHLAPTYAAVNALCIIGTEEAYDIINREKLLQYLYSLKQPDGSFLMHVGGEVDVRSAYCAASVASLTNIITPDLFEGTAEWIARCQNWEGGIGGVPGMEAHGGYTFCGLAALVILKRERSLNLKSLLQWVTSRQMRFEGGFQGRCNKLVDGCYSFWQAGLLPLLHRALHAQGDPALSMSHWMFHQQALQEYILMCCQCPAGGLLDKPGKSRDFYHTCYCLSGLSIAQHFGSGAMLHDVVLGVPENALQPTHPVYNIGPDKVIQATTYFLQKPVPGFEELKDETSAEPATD

Activity [1] | Activity [2] | Ratio [3] | Compound
Active | 61% | 23 mM⁻¹ s⁻¹ | CC[C@H](C)[C@H](NC(=O)[C@H](CS)NC(=O)[C@H](CS)NC(=O)CNS(=O)(=O)c1cccc2c(N(C)C)cccc12)C(=O)N[C@@H](CC(C)C)C(=O)O (Dansyl-GCCIL-OH)
Active | 52% | 47 mM⁻¹ s⁻¹ | CC[C@H](C)[C@H](NC(=O)[C@@H](NC(=O)[C@H](CS)NC(=O)CNS(=O)(=O)c1cccc2c(N(C)C)cccc12)C(C)C)C(=O)N[C@@H](CC(C)C)C(=O)O (Dansyl-GCVIL-OH)
